Measurements reported in ChEMBL document CHEMBL5120856, “New salicylic acid derivatives, double inhibitors of glycolate oxidase and lactate dehydrogenase, as effective agents decreasing oxalate production” (Eur J Med Chem, 2022).
Active and inactive are the calls of the source. The calls are words filed in the database; no cut-off is given here.

Columns and labels:
[1] = target: L-lactate dehydrogenase B chain (Homo sapiens, UniProt P07195); assay: Inhibition of human recombinant LDHB using pyruvate as substrate preincubated for 10 mins followed by substrate addition and measured every 60 sec for 10 mins in the presence of NADH by fluorescence assay
Hepatocyte [2] = assay: Inhibition of GO/LDHA in hyperoxaluric-primary hepatocyte isolated from Hoga1-knockdown PH3 C57BL/6 mouse assessed as relative oxalate output at 10 uM measured at 24 hrs in the presence of hydroxyproline relative to control; assay type: cell-based
Summary of the method: (§1)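 Hoga1-/- mouse primary hepatocytes challenged with 10 mM hydroxyproline, inhibitor 10 μM; extracellular oxalate measured by colorimetric kit 24 and 48 h after dosing, given as ratio to oxalate without inhibitor; negative values are below detection limit; mean of three/four replicates ± SD.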

HEK293 = assay: Cytotoxicity against HEK293 cells assessed as reduction in cell viability upto 50 uM measured after 48 hrs by MTT assay; assay type: toxicity, cell-based; details: human, hek293, 48 h
[3] = target: T1, L-lactate dehydrogenase A chain (Homo sapiens, UniProt P00338); assay: Inhibition of human recombinant LDHA using pyruvate as substrate preincubated for 10 mins followed by substrate addition and measured every 60 sec for 10 mins in the presence of NADH by fluorescence assay
2-Hydroxyacid oxidase 1 [4] = target: T2, 2-Hydroxyacid oxidase 1 (Mus musculus, UniProt Q9WU19); assay: Inhibition of N-terminal His-tagged mouse recombinant glycolate oxidase expressed in Escherichia coli BL21 (DE3) cells using glycolate as substrate preincubated for 10 mins followed by substrate addition and measured after 10 mins by Amplex red and horseradish peroxidase based fluorescence assay
T2 sequence (Q9WU19 whole entry): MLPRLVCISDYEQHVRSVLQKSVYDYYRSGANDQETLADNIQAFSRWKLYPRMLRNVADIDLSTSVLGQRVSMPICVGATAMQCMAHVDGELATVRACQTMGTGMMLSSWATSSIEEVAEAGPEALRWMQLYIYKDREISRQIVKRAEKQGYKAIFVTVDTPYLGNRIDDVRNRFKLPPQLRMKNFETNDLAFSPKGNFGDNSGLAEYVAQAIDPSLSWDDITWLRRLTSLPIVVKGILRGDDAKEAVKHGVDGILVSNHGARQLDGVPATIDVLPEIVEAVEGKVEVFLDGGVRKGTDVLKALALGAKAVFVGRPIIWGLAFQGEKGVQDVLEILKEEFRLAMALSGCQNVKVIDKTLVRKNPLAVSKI

Hepatocyte [5] = assay: Inhibition of GO/LDHA in hyperoxaluric-primary hepatocyte isolated from Agxt1 knockdown PH1 C57BL/6 mouse assessed as relative oxalate output at 10 uM measured at 48 hrs in the presence of glycolate relative to control; assay type: cell-based
Summary of the method: (§2)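 Agxt1-/- mouse primary hepatocytes cultured with 5 mM glycolate, inhibitor at 10 μM; extracellular oxalate measured by colorimetric kit 24 and 48 h after inhibitor addition; relative oxalate = oxalate with inhibitor over oxalate without inhibitor; negative values mean below detection limit; mean of three/four replicates ± SD.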

2-Hydroxyacid oxidase 1 [6] = target: T3, 2-Hydroxyacid oxidase 1 (Homo sapiens, UniProt Q9UJM8); assay: Inhibition of N-terminal His-tagged human recombinant glycolate oxidase expressed in Escherichia coli BL21 (DE3) cells using glycolate as substrate preincubated for 10 mins followed by substrate addition and measured after 10 mins by Amplex red and horseradish peroxidase based fluorescence assay
T3 sequence (Q9UJM8 whole entry): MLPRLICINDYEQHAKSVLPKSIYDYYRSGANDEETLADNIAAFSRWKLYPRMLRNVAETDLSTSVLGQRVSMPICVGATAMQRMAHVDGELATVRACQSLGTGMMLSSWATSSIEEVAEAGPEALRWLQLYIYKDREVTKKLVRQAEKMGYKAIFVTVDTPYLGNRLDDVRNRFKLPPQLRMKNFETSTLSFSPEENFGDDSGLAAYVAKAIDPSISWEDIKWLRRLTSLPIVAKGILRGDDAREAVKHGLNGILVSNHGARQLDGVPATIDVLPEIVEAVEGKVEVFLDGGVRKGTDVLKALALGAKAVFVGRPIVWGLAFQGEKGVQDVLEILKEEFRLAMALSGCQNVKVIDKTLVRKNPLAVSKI

[7] = target: T4, Prostaglandin G/H synthase 2 (Homo sapiens, UniProt P35354); assay: Inhibition of human COX-2 using arachidonic acid as substrate measured every 60 sec for 10 mins by fluorescence based assay
T4 sequence (P35354 whole entry): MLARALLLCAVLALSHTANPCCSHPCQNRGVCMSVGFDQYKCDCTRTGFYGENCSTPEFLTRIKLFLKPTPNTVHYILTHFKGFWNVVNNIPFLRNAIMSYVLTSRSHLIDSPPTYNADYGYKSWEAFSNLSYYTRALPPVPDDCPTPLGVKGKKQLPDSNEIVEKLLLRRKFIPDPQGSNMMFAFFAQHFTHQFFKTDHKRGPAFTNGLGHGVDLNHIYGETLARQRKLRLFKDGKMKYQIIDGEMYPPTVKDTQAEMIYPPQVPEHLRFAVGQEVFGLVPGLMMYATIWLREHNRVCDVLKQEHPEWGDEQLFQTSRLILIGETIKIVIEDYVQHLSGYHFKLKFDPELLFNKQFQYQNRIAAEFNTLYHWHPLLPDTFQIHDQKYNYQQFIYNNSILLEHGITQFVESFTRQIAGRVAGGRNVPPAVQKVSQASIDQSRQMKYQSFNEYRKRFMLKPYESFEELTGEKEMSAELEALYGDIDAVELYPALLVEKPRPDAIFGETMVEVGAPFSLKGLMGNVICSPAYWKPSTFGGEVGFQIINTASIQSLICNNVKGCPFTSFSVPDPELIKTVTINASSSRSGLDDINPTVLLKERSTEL

Hepatocyte [8] = assay: Inhibition of GO/LDHA in hyperoxaluric-primary hepatocyte isolated from Grhpr-knockdown PH2 C57BL/6 mouse assessed as relative oxalate output at 10 uM measured at 48 hrs in the presence of glycolate relative to control; assay type: cell-based
Summary of the method: (§3)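 Grhpr-/- mouse primary hepatocytes cultured with 10 mM glycolate, inhibitor at 10 μM; extracellular oxalate determined colorimetrically at 24 and 48 h post-treatment, expressed relative to untreated medium (RO); negative RO means below detection limit; three/four replicates, mean ± SD.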

Hepatocyte [9] = assay: Inhibition of GO/LDHA in hyperoxaluric-primary hepatocyte isolated from Grhpr-knockdown PH2 C57BL/6 mouse assessed as relative oxalate output at 10 uM measured at 24 hrs in the presence of glycolate relative to control; assay type: cell-based; summary of the method: as §3
Hepatocyte [10] = assay: Inhibition of GO/LDHA in hyperoxaluric-primary hepatocyte isolated from Agxt1 knockdown PH1 C57BL/6 mouse assessed as relative oxalate output at 10 uM measured at 24 hrs in the presence of glycolate relative to control; assay type: cell-based; summary of the method: as §2
Hepatocyte [11] = assay: Cytotoxicity against hyperoxaluric-primary hepatocyte isolated from Hoga1-knockdown PH3 C57BL/6 mouse assessed as cell death at 10 uM by MTS assay; assay type: toxicity, cell-based; details: hepatocytes, Hoga1-knockdown PH3, 10 µM
Summary of the method: (§4)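 Primary hepatocytes from Agxt1-/- (PH1, 5 mM glycolate), Grhpr-/- (PH2, 10 mM glycolate) or Hoga1-/- (PH3, 10 mM hydroxyproline) mice, incubated with inhibitor at 10 μM; viability followed through the oxalate assay by MTS tetrazolium method.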

Hepatocyte [12] = assay: Cytotoxicity against hyperoxaluric-primary hepatocyte isolated from Agxt1-knockdown PH1 C57BL/6 mouse assessed as cell death at 10 uM by MTS assay; assay type: toxicity, cell-based; details: hepatocytes, Agxt1-knockdown PH1, 10 µM; summary of the method: as §4
Hepatocyte [13] = assay: Cytotoxicity against hyperoxaluric-primary hepatocyte isolated from Grhpr-knockdown PH2 C57BL/6 mouse assessed as cell death at 10 uM by MTS assay; assay type: toxicity, cell-based; details: hepatocytes, Grhpr-knockdown PH2 (primary hyperoxaluria type 2); summary of the method: as §4
Hepatocyte [14] = assay: Inhibition of GO/LDHA in hyperoxaluric-primary hepatocyte isolated from Hoga1-knockdown PH3 C57BL/6 mouse assessed as relative oxalate output at 10 uM measured at 48 hrs in the presence of hydroxyproline relative to control; assay type: cell-based; summary of the method: as §1
[15] = target: T5, 2-Hydroxyacid oxidase 1 (Homo sapiens) (UniProt Q9UJM8); assay: Non-competitive mixed inhibition of N-terminal His-tagged human recombinant glycolate oxidase expressed in Escherichia coli BL21 (DE3) cells assessed as decrease in Vmax with increase in apparent Km using glycolate as substrate upto 60 microM
T5 sequence (whole entry): T3 sequence (Q9UJM8 whole entry)

2-Hydroxyacid oxidase 1 [16] = target: T3, 2-Hydroxyacid oxidase 1; assay: Non-competitive mixed inhibition of N-terminal His-tagged human recombinant glycolate oxidase expressed in Escherichia coli BL21 (DE3) cells assessed as inhibition constant using varying concentration of glycolate as substrate measured every 60 sec for 15 mins by Amplex red and horseradish peroxidase based fluorescence assay
[17] = target: T1, L-lactate dehydrogenase A chain; assay: Non-competitive inhibition of human recombinant LDHA assessed as decrease in Vmax with no effect on Km using pyruvate as substrate upto 20 uM
[18] = target: T1, L-lactate dehydrogenase A chain; assay: Non-competitive inhibition of human recombinant LDHA assessed as inhibition constant using varying concentration of pyruvate as substrate preincubated for 10 mins followed by substrate addition and measured every 60 sec for 10 mins in the presence of NADH by fluorescence assay

Sequence of L-lactate dehydrogenase B chain (P07195 whole entry): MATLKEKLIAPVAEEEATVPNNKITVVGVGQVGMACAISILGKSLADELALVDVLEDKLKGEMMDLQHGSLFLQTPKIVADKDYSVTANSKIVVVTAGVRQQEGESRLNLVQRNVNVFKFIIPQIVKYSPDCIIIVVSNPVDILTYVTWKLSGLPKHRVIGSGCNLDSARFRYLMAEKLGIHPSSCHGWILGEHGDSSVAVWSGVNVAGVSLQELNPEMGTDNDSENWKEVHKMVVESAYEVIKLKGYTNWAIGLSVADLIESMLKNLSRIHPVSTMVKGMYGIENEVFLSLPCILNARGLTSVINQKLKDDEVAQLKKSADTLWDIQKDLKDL

Row | Compound | IC50 [1] | fold change (FC) (Hepatocyte [2]) | Activity (HEK293) | IC50 [3] | IC50 (2-Hydroxyacid oxidase 1 [4]) | fold change (FC) (Hepatocyte [5]) | IC50 (2-Hydroxyacid oxidase 1 [6]) | IC50 [7] | fold change (FC) (Hepatocyte [8]) | fold change (FC) (Hepatocyte [9]) | fold change (FC) (Hepatocyte [10]) | Activity (Hepatocyte [11]) | Activity (Hepatocyte [12]) | Activity (Hepatocyte [13]) | fold change (FC) (Hepatocyte [14]) | inhibition [15] | Ki (2-Hydroxyacid oxidase 1 [16]) | inhibition [17] | Ki [18]
1 | C#CCCCC(=O)Nc1ccc(C(=O)c2ccc(NCc3ccc(-c4ccc(O)c(C(=O)O)c4)o3)cc2)cc1.N | 300 nM | 0.2 | Non-Toxic | 500 nM | 1300 nM | 0.79 | 2400 nM | 36000 nM | 0.52 | 0.4 | 0.5 | Non-Toxic | Non-Toxic | Non-Toxic | 0.14 |  |  |  | 
2 | N.O=C(O)c1cc(-c2ccc(CNc3ccc(Br)cc3)o2)ccc1O | 1100 nM | 0.26 | Non-Toxic | 600 nM | 3100 nM | 0.57 | 4200 nM | 35000 nM | 0.56 | 0.41 | 0.19 | Non-Toxic | Non-Toxic | Non-Toxic | 0.18 | Active | 1100 nM | Active | 900 nM
